{
  "source": "ChEMBL document CHEMBL4808178",
  "about": "(J Med Chem, 2021)",
  "key": {"HCT-116 [1]": {"tested_on": "HCT-116", "assay": "Induction of apoptosis in human HCT116 cells assessed as reduction in Bcl2 protein expression at 20 uM incubated for 24 hrs by Western blot analysis", "type": "functional, cell-based", "procedure,_shortened": "(§1)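 HCT-116 cells at 2 × 10⁵ cells/mL in DMEM/10% FBS, grown 12 h at 37 °C, then treated 24 h (vehicle DMSO). Lysates quantified by BCA, run on 10% SDS-PAGE, PVDF transfer, blocked in 5% milk/TBST, primary antibodies 4 °C overnight, HRP secondary 2 h, chemiluminescent detection; normalized to β-actin, n = 3.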"}, "HCT-116 [2]": {"tested_on": "HCT-116", "assay": "Induction of apoptosis in human HCT116 cells assessed as viable cells at 5 uM after 24 hrs by annexin V-FITC/propidium iodide staining based flow cytometry (reference value: 88.3%)", "type": "functional", "conditions": "read-out: Activity"}, "[3]": {"assay": "Toxicity in BALB/c mouse xenografted with human HCT116 cells assessed as effect on lung tissue at 60 to 90 mg/kg, po administered twice daily for 4 weeks and measured every 3 days by HE staining based assay", "type": "organism-based, HCT-116", "conditions": "in vivo, 672 h, dose 60-90 mg/kg", "procedure,_shortened": "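Male 5-week BALB/c nude mice (16−18 g), 0.2 mL of 5 × 10⁷ cells/mL HCT-116 injected into right armpit; at ~100 mm³ randomized, 5/group; intragastric 60 or 90 mg/kg twice daily for 4 weeks; tumor volume and body weight every 3 days; after sacrifice heart, liver, spleen, lung, kidney HE-stained.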"}, "HCT-116 [4]": {"tested_on": "HCT-116", "assay": "Effect on Wnt/beta-Catenin signaling in human HCT116 cells assessed as reduction in c-Myc mRNA level at 20 uM after 24 hrs by RT-qPCR analysis", "type": "functional, cell-based", "procedure,_shortened": "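HCT-116 cells treated 24 h; total RNA by TRIZOL, one-step RT-qPCR: 55 °C 10 min, 95 °C 1 min, then 39 cycles of 95 °C 10 s and 60 °C 30 s, with melting-curve and no-template controls. β-Actin as internal standard; relative expression by 2^−ΔΔCt, mean ± SD (n = 3).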"}, "HCT-116 [5]": {"tested_on": "HCT-116", "assay": "Induction of apoptosis in human HCT116 cells assessed as down regulation of pro-caspase 9 level at 20 uM incubated for 24 hrs by Western blot analysis", "type": "functional, cell-based", "procedure,_shortened": "as §1"}, "[6]": {"biological_target": "T1, Aldehyde dehydrogenase 1A1 (Homo sapiens) (UniProt P00352)", "T1 sequence (whole entry)": "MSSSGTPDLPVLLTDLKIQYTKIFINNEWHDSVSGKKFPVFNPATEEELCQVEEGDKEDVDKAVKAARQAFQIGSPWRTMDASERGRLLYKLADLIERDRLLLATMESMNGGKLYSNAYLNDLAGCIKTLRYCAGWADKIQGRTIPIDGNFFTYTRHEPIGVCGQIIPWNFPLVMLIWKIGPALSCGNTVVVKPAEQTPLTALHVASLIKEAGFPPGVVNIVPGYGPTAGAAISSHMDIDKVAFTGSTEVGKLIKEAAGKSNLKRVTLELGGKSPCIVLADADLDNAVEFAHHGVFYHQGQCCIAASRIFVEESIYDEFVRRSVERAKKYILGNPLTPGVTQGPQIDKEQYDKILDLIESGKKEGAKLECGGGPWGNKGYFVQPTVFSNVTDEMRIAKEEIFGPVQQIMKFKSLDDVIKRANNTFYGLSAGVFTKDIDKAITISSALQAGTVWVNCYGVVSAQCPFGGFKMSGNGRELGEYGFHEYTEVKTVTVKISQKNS", "assay": "(§2) Inhibition of human ALDH1A1 incubated for 2 hrs"}, "[7]": {"biological_target": "T2, Aldehyde dehydrogenase 1A1 (Homo sapiens, UniProt P00352)", "T2 sequence (P00352 whole entry)": "T1 sequence (whole entry)", "assay": "as §2"}, "HCT-116 [8]": {"tested_on": "HCT-116", "assay": "Induction of cell cycle arrest in human HCT116 cells assessed as accumulation at S phase at 20 uM after 24 hrs by propidium iodide-staining based flow cytometry (reference value: 36.43%)", "type": "functional"}, "[9]": {"assay": "AUC(0 to t) in Sprague-Dawley rat at 25 mg/kg, po measured up to 48 hrs by LC-MS/MS analysis", "type": "ADME, organism-based", "parameters": "route oral, dose 25 mg/kg, time <=48", "conditions": "in vivo", "procedure,_shortened": "(§3)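 Overnight-fasted male SD rats (about 250−270 g), three per group, single oral 25 mg/kg; test compound suspended in 5% CMC-Na, control as sodium salt in phosphate buffer. Blood sampled 0.25–48 h, plasma by centrifugation, stored −40 °C, quantified by LC−MS/MS against plasma standard curve (3–3000 ng/mL) with internal standard; model-fitted PK parameters.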"}, "[10]": {"assay": "AUC(0 to infinity) in Sprague-Dawley rat at 25 mg/kg, po measured up to 48 hrs by LC-MS/MS analysis", "type": "ADME, organism-based", "parameters": "route oral, dose 25 mg/kg, time <=48", "conditions": "in vivo", "procedure,_shortened": "as §3"}, "[11]": {"biological_target": "Dual specificity protein kinase CLK2 (Homo sapiens, UniProt P49760)", "sequence (P49760 whole entry, looked up)": "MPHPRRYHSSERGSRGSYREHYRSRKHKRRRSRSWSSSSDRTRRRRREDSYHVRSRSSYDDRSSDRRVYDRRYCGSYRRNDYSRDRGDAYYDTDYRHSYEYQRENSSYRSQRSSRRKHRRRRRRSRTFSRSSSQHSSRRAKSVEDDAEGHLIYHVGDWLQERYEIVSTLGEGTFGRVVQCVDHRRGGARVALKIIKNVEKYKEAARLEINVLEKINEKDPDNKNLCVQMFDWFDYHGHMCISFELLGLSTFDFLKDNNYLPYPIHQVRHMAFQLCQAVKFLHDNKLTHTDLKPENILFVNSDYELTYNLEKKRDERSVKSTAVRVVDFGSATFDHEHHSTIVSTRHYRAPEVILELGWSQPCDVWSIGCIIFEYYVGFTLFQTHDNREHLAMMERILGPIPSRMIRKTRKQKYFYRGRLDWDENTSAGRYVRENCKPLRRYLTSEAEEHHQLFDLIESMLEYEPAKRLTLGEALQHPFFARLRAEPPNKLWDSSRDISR", "assay": "Inhibition of CLK2 (unknown origin) assessed as residual activity at 1 uM relative to control", "procedure,_shortened": "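Single-concentration screen at 1 μmol/L against a panel of 208 kinases, run as a commercial service; activity expressed relative to control.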"}, "HCT-116 [12]": {"tested_on": "HCT-116", "assay": "Induction of apoptosis in human HCT116 cells assessed as upregulation of cleaved caspase 3 level at 20 uM incubated for 24 hrs by Western blot analysis", "type": "functional, cell-based", "procedure,_shortened": "as §1"}, "HCT-116 [13]": {"tested_on": "HCT-116", "assay": "Inhibition of cell invasion in human HCT-116 cells at 5 uM after 24 hrs by crystal violet staining based inverted microscopic analysis", "type": "functional", "procedure,_shortened": "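Transwell chambers ([…]); 1 × 10⁵ HCT-116 cells in serum-free medium in upper compartment, DMEM + 10% FBS as chemoattractant below; treated 24 h (vehicle DMSO); non-invading cells swabbed off, lower-surface cells crystal violet stained 30 min, counted by inverted microscope; mean ± SD, n = 3.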"}, "HCT-116 [14]": {"tested_on": "HCT-116", "assay": "Effect on Wnt/beta-Catenin signaling in human HCT116 cells assessed as downregulation of beta-catenin protein level at 5 to 20 uM after 24 hrs by Western blotting analysis", "type": "functional, cell-based", "conditions": "dose 5-20 µM", "procedure,_shortened": "as §1"}, "HCT-116 [15]": {"tested_on": "HCT-116", "assay": "Cytotoxicity against human HCT-116 cells assessed as reduction in cell viability incubated for 72 hrs by MTT assay", "type": "functional, cell-based", "conditions": "HCT-116, 72 h", "procedure,_shortened": "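About 5 × 10³ cells/well, seeded overnight at 37 °C, 5% CO₂, in DMEM or RPMI-1640 with 10% FBS and antibiotics. DMSO-dissolved compounds diluted in medium, exposure 72 h.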"}, "HCT-116 [16]": {"tested_on": "HCT-116", "assay": "Induction of apoptosis in human HCT116 cells assessed as necrotic cells at 20 uM after 24 hrs by annexin V-FITC/propidium iodide staining based flow cytometry (reference value: 5.6%)", "type": "functional"}, "HCT-116 [17]": {"tested_on": "HCT-116", "assay": "Induction of apoptosis in human HCT116 cells assessed as late apoptotic cells at 20 uM after 24 hrs by annexin V-FITC/propidium iodide staining based flow cytometry (reference value: 5.1%)", "type": "functional"}, "[18]": {"assay": "Volume of distribution in Sprague-Dawley rat at 25 mg/kg, po measured up to 48 hrs by LC-MS/MS analysis", "type": "ADME, organism-based", "conditions": "in vivo", "procedure,_shortened": "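Overnight-fasted male SD rats (250−270 g, n = 3/group), single oral 25 mg/kg in 5% CMC-Na (reference sodium salt in phosphate buffer); plasma at 0.25–48 h (12 timepoints), stored −40 °C; LC−MS/MS with internal-standard calibration 3–3000 ng/mL; parameters fitted by model.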"}, "[19]": {"assay": "Clearance in Sprague-Dawley rat at 25 mg/kg, po measured up to 48 hrs by LC-MS/MS analysis", "type": "ADME, organism-based", "conditions": "in vivo", "procedure,_shortened": "as §3"}, "HCT-116 [20]": {"tested_on": "HCT-116", "assay": "Induction of apoptosis in human HCT116 cells assessed as down regulation of pro-caspase 3 level at 20 uM incubated for 24 hrs by Western blot analysis", "type": "functional, cell-based", "procedure,_shortened": "as §1"}},
  "note": "Active and inactive are the calls of the source. The calls are words filed in the database; no cut-off is given here.",
  "data": [
    {"smiles": "O=C(NCCO)c1ccc2c(c1)nc(Nc1cccc(Cl)c1)c1ccncc12", "values": [
      {"measurement": "Activity", "setting": "HCT-116 [1]", "value": "Active"},
      {"measurement": "viability at 5 µM", "setting": "HCT-116 [2]", "value": 60.7, "unit": "%"},
      {"measurement": "Activity", "setting": "[3]", "value": "Non-Toxic"},
      {"measurement": "Activity", "setting": "HCT-116 [4]", "value": "Active"},
      {"measurement": "Activity", "setting": "HCT-116 [5]", "value": "Active"},
      {"measurement": "inhibition", "setting": "[6]", "value": "Dose-Dependent Effect"},
      {"measurement": "IC50", "setting": "[7]", "value": 100, "unit": "nM"},
      {"measurement": "Activity", "setting": "HCT-116 [8]", "value": 5.36, "unit": "%"},
      {"measurement": "AUC(0-t) at 48 h", "setting": "[9]", "value": 40500, "unit": "ng·h/mL"},
      {"measurement": "AUC(0-inf)", "setting": "[10]", "value": 41500, "unit": "ng·h/mL"},
      {"measurement": "Activity", "setting": "[11]", "value": 22.1, "unit": "%"},
      {"measurement": "Activity", "setting": "HCT-116 [12]", "value": "Active"},
      {"measurement": "Activity", "setting": "HCT-116 [13]", "value": "Active"},
      {"measurement": "Activity", "setting": "HCT-116 [14]", "value": "Active"},
      {"measurement": "IC50", "setting": "HCT-116 [15]", "value": 3070, "unit": "nM"},
      {"measurement": "Activity", "setting": "HCT-116 [16]", "value": 8.7, "unit": "%"},
      {"measurement": "Activity", "setting": "HCT-116 [17]", "value": 32.9, "unit": "%"},
      {"measurement": "Vd", "setting": "[18]", "value": 2.77, "unit": "L/kg"},
      {"measurement": "CL/F", "setting": "[19]", "value": 10, "unit": "mL/min/kg"},
      {"measurement": "Activity", "setting": "HCT-116 [20]", "value": "Active"}
    ]}
  ]
}
